In brackets after ≈: the same amount, converted by molar mass.
Assays:
Staphylococcus aureus [1] = test: Antibacterial activity against Staphylococcus aureus ATCC 29213 by broth microdilution method; assay type: functional
[2] = Antibacterial activity against Staphylococcus aureus Mu50 ATCC 700699 by broth microdilution method; assay type: functional, Staphylococcus aureus subsp. aureus Mu50
Staphylococcus aureus [3] = test: Antibacterial activity against methicillin-resistant Staphylococcus aureus MRSA M923 by broth microdilution method; assay type: functional
Staphylococcus aureus [4] = test: Antibacterial activity against methicillin-resistant Staphylococcus aureus MRSA 433 by broth microdilution method; assay type: functional
Staphylococcus aureus [5] = test: Antibacterial activity against methicillin-resistant Staphylococcus aureus MRSA F511 by broth microdilution method; assay type: functional
Staphylococcus aureus [6] = test: Antibacterial activity against linezolid-sensitive methicillin-resistant Staphylococcus aureus by broth microdilution method; assay type: functional
[7] = tested on: Staphylococcus epidermidis; test: Antibacterial activity against linezolid-resistant methicillin-resistant Staphylococcus epidermidis by broth microdilution method; assay type: functional
HepG2 [8] = test: Cytotoxicity against human HepG2 cells at 25 ug/ml after 48 hrs by presto-blue staining-based assay; assay type: cell-based; settings: hepg2, 48 h
Outline: (§1)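 HepG2 cells were grown in DMEM with 10% heat-inactivated FBS, 2 mM L-glutamine and penicillin/streptomycin. They were seeded at 40,000 cells/cm² on collagen-coated wells and treated two days later with enantiomers at 25–100 µg/ml (in DMSO) for 48 h. PrestoBlue resazurin was read after 1 h at 37 °C as absorbance at 570 nm against 600 nm. Data are mean ± SEM of 3 experiments in triplicate; Student's t test.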

HepG2 [9] = test: Cytotoxicity against human HepG2 cells at 50 to 100 ug/ml after 48 hrs by presto-blue staining-based assay; assay type: cell-based; settings: hepg2, 48 h; outline: as §1
HepG2 [10] = test: Cytotoxicity against human HepG2 cells at 25 to 100 ug/ml after 48 hrs by presto-blue staining-based assay; assay type: cell-based; settings: hepg2, 48 h; outline: as §1
HepG2 [11] = test: Cytotoxicity against human HepG2 cells at 100 ug/ml after 48 hrs by presto-blue staining-based assay; assay type: cell-based; settings: hepg2, 48 h; outline: as §1

Row | Structure (SMILES) | MIC (Staphylococcus aureus [1]) [µg/mL] | MIC [2] [µg/mL] | MIC (Staphylococcus aureus [3]) [µg/mL] | MIC (Staphylococcus aureus [4]) [µg/mL] | MIC (Staphylococcus aureus [5]) [µg/mL] | MIC (Staphylococcus aureus [6]) [µg/mL] | MIC [7] [µg/mL] | Activity (HepG2 [8]) | Activity (HepG2 [9]) | Activity (HepG2 [10]) | Activity (HepG2 [11]) [%]
1 | C=C1CN(c2ccc(-c3nc(C)no3)cc2)C(=O)O1 | > 50 | > 50 | > 50 | > 50 | > 50 | – | – | – | – | – | –
2 | C=C1CN(c2ccc(-c3nc(C)no3)c(F)c2)C(=O)O1 | > 50 | > 50 | > 50 | > 50 | > 50 | – | – | – | – | – | –
3 | CNC(=S)NC[C@H]1CN(c2ccc(-c3nc(C)no3)cc2)C(=O)O1 | – | – | – | – | – | 0.5 (≈ 1.44 µM) | 8 (≈ 23 µM) | Toxic | Non-toxic | – | –
4 | CNC(=S)NC[C@H]1CN(c2ccc(-c3nc(C)no3)c(F)c2)C(=O)O1 | – | – | – | – | – | – | – | – | – | Toxic | –
5 | CNC(=S)NC[C@@H]1CN(c2ccc(-c3nc(C)no3)c(F)c2)C(=O)O1 | – | – | – | – | – | – | – | – | – | Toxic | –
6 | Cc1noc(-c2ccc(N3CC(CN=C=S)OC3=O)cc2)n1 (racemic) | > 50 | > 50 | > 50 | > 50 | 50 (≈ 158 µM) | – | – | – | – | – | –
7 | Cc1noc(-c2ccc(N3CC(CN=C=S)OC3=O)cc2F)n1 (racemic) | > 50 | > 50 | > 50 | > 50 | > 50 | – | – | – | – | – | –
8 | Cc1noc(-c2ccc(N3CC(CNC(N)=S)OC3=O)cc2)n1 (racemic) | > 50 | > 50 | > 50 | > 50 | 50 (≈ 150 µM) | – | – | – | – | – | –
9 | Cc1noc(-c2ccc(N3CC(CNC(N)=S)OC3=O)cc2F)n1 (racemic) | > 50 | > 50 | > 50 | > 50 | > 50 | – | – | – | – | – | –
10 | CNC(=S)NCC1CN(c2ccc(-c3nc(C)no3)c(F)c2)C(=O)O1 (racemic) | 6.25 (≈ 17.1 µM) | 1.6 (≈ 4.38 µM) | 6.25 (≈ 17.1 µM) | 3.12 (≈ 8.55 µM) | 6.25 (≈ 17.1 µM) | – | – | – | – | – | –
11 | CNC(=S)NCC1CN(c2ccc(-c3nc(C)no3)cc2)C(=O)O1 (racemic) | 6.25 (≈ 18 µM) | 1.6 (≈ 4.61 µM) | 6.25 (≈ 18 µM) | 3.12 (≈ 9 µM) | 6.25 (≈ 18 µM) | – | – | – | – | – | –
12 | Cc1noc(-c2ccc(N3CC(Cn4ccnn4)OC3=O)cc2)n1 (racemic) | 25 (≈ 76.6 µM) | 3.12 (≈ 9.58 µM) | 25 (≈ 76.6 µM) | 12.5 (≈ 38.3 µM) | 12.5 (≈ 38.3 µM) | – | – | – | – | – | –
13 | Cc1noc(-c2ccc(N3CC(Cn4ccnn4)OC3=O)cc2F)n1 (racemic) | 25 (≈ 72.6 µM) | 1.6 (≈ 4.65 µM) | 25 (≈ 72.6 µM) | 6.25 (≈ 18.2 µM) | 12.5 (≈ 36.3 µM) | – | – | – | – | – | –
14 | CC(=O)NC[C@H]1CN(c2ccc(N3CCOCC3)c(F)c2)C(=O)O1 [LINEZOLID] | – | – | 3.12 (≈ 9.26 µM) | – | 3.12 (≈ 9.26 µM) | – | – | – | – | – | 20

From ChEMBL document CHEMBL3351809, “New potent antibacterials against Gram-positive multiresistant pathogens: effects of side chain modification and chirality in linezolid-like 1,2,4-oxadiazoles” (Bioorg Med Chem, 2014)
